The subject of test [1] is SH-SY5Y. In words: Neuroprotective activity against Abeta (25 to 35)-induced cytotoxicity in human SH-SY5Y cells at 0.0032 uM pre-incubated for 2 hrs before Abeta (25 to 35) addition for 14 hrs by MTT assay (reference value: 60.2 to 73.5%). Type of test: functional. (In general: Tetrazolium assays rely on reduction of a dye to a coloured formazan, in cell work by metabolically active cells.)

For test [2], the system named is SH-SY5Y. In words: Neuroprotective activity against H2O2-induced cytotoxicity in human SH-SY5Y cells at 0.0032 to 2 uM pre-incubated for 2 hrs before H2O2 addition for 14 hrs by MTT assay relative to untreated control. The class given is functional. An outline of the steps: (§1)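 Hydrogen peroxide injury: SH-SY5Y cells (DMEM, 10% FBS, penicillin/streptomycin) were seeded at 15 000 cells/well and left 24 h. They received test compounds at 0.0032, 0.08 or 2 μM for 2 h before 350 μM H2O2. MTT read-out followed at 14 h: DMSO dissolution, OD 570 nm. Viability is expressed as % of control, triplicate, means ± SEM, one-way ANOVA with Newman-Keuls.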

Test [3] concerns SH-SY5Y. In words: Neuroprotective activity against Abeta (25 to 35)-induced cytotoxicity in human SH-SY5Y cells at 0.08 uM pre-incubated for 2 hrs before Abeta (25 to 35) addition for 14 hrs by MTT assay (reference value: 60.2 to 73.5%). The class given is functional.
In test [4] the test system is SH-SY5Y. In words: Neuroprotective activity against Abeta (25 to 35)-induced cytotoxicity in human SH-SY5Y cells at 0.0032 to 2 uM pre-incubated for 2 hrs before Abeta (25 to 35) addition for 14 hrs by MTT assay relative to untreated control. The class given is functional.
Test [5] has as its system SH-SY5Y. As to the kind of experiment: Neuroprotective activity against Abeta (25 to 35)-induced cytotoxicity in human SH-SY5Y cells at 2 uM pre-incubated for 2 hrs before Abeta (25 to 35) addition for 14 hrs by MTT assay (reference value: 60.2 to 73.5%). The class given is functional.
For test [6], the system named is SH-SY5Y. In words: Neuroprotective activity against CoCl2-induced cytotoxicity in human SH-SY5Y cells at 0.0032 uM pre-incubated for 2 hrs before CoCl2 addition for 14 hrs by MTT assay relative to untreated control. Type of test: functional, cell-based. The method in brief:
(§2)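 SH-SY5Y cells were kept in DMEM with 10% FBS plus penicillin/streptomycin and plated at 15 000 cells/well for 24 h. They were pretreated 2 h with compound (0.0032, 0.08, 2 μM), then challenged with 300 μM CoCl2 (chosen to give 50–70% viability). After 14 h, MTT was added, DMSO-solubilised and read at 570 nm. Values are normalized to control (100%), means ± SEM of three replicates.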

Test [7] concerns SH-SY5Y. In words: Neuroprotective activity against Abeta (25 to 35)-induced cytotoxicity in human SH-SY5Y cells at 50 uM pre-incubated for 2 hrs before Abeta (25 to 35) addition for 14 hrs by MTT assay (reference value: 60.2%). The class given is functional, cell-based.
The test system of test [8] is SH-SY5Y. In words: Neuroprotective activity against H2O2-induced cytotoxicity in human SH-SY5Y cells at 0.0032 uM pre-incubated for 2 hrs before H2O2 addition for 14 hrs by MTT assay relative to untreated control. Type of test: functional, cell-based. An outline of the steps: as §1
Test [9] has as its system SH-SY5Y. In words: Neuroprotective activity against CoCl2-induced cytotoxicity in human SH-SY5Y cells at 0.0032 to 2 uM pre-incubated for 2 hrs before CoCl2 addition for 14 hrs by MTT assay relative to untreated control. The class given is functional. The method in brief:
as §2

Active and inactive are the calls of the source. The calls are words filed in the database; no cut-off is given here.

As for `COc1cc(C[C@H](C)[C@H](COC(C)=O)Cc2ccc3c(c2)OCO3)ccc1O`, the Activity with SH-SY5Y [1] is recorded as 73.1%; with SH-SY5Y [2] it was >15%; with SH-SY5Y [3], 80.2%; in the test with SH-SY5Y [4], >15%; in the test with SH-SY5Y [5] it was 87%.

As for `COc1cc(C[C@@H](C)[C@H](C)Cc2ccc3c(c2)OCO3)ccc1O`, the result in the test with SH-SY5Y [6] was Active. Further, the Activity in the test on SH-SY5Y [1] is recorded as 73.5%; with SH-SY5Y [2] it was >15%; in the test with SH-SY5Y [3], 77.1%; in the test with SH-SY5Y [5], 72%.

In the test on SH-SY5Y [7], VITAMIN E had an Activity of 72.5%.

`C=C(Cc1ccc2c(c1)OCO2)[C@H](C)Cc1ccc(O)c(OC)c1`: the Activity with SH-SY5Y [1] was 84.7%; with SH-SY5Y [3], 78.5%; in the test with SH-SY5Y [4] it was >15%; in the test with SH-SY5Y [5], 78.1%. The outcome with SH-SY5Y [8] was Active.

Turning to `COc1cc(C[C@H](CO)[C@H](C)Cc2ccc(O)c(OC)c2)ccc1O`, the Activity in the test on SH-SY5Y [1] is on record as 77.4%; in the test with SH-SY5Y [2], >15%; in the test on SH-SY5Y [3], 74.3%; in the test on SH-SY5Y [5] it was 69.2%.

For the compound `COc1cc(C[C@H](CO)[C@H](C)Cc2ccc3c(c2)OCO3)ccc1O`, the values for the Activity in the test on SH-SY5Y [1], in the test with SH-SY5Y [3] and in the test with SH-SY5Y [5] were 70.8%, 83.6% and 84.2%, respectively.

Turning to `COc1cc([C@H]2O[C@@H](c3ccc(OC)c(OC)c3)[C@H](C)[C@H]2C)ccc1O`, the outcome in the test on SH-SY5Y [6] was Active. Also, the Activity is 81.7% in the test with SH-SY5Y [1], 75.3% in the test on SH-SY5Y [3] and 75.3% in the test on SH-SY5Y [5].

Turning to `COc1cc([C@H]2c3cc4c(cc3C[C@@H](C)[C@@H]2C)OCO4)ccc1O`, the result with SH-SY5Y [6] was Active. The Activity in the test with SH-SY5Y [1] was 84.5%; with SH-SY5Y [3], 71.9%; with SH-SY5Y [4], >15%; in the test on SH-SY5Y [5], 75.7%.

Turning to `C[C@@H]1[C@@H](CO)[C@H](c2ccc3c(c2)OCO3)O[C@H]1c1ccc2c(c1)OCO2`, the outcome with SH-SY5Y [6] was Active. Also, the Activity is 71.3% with SH-SY5Y [1], 94.3% in the test on SH-SY5Y [3], >15% in the test on SH-SY5Y [4] and 87.3% with SH-SY5Y [5].

Consider `COc1ccc([C@H]2O[C@@H](c3ccc(OC)c(OC)c3)[C@H](C)[C@@H]2C)cc1OC` [GALGRAVIN], for which the Activity in the test on SH-SY5Y [1] is 76.9%; in the test on SH-SY5Y [2] it was >15%; with SH-SY5Y [3] it was 92.9%; with SH-SY5Y [4], >15%; in the test on SH-SY5Y [5], 86.7%.

With `COc1cc(C[C@@H](COC(C)=O)[C@@H](C)Cc2ccc(O)c(OC)c2)ccc1O`, the Activity is listed as 74.1% in the test with SH-SY5Y [1]; >15% in the test on SH-SY5Y [2]; 81% in the test on SH-SY5Y [3]; >15% in the test on SH-SY5Y [4]; 83.2% in the test with SH-SY5Y [5].

Regarding `COc1ccc(C(=O)O[C@H](c2ccc(OC)c(OC)c2)[C@@H](C)C(C)=O)cc1OC`, the result with SH-SY5Y [6] was Active. Also, the Activity is 78.4% in the test with SH-SY5Y [1], 85.1% with SH-SY5Y [3], >15% with SH-SY5Y [4] and 80.4% in the test on SH-SY5Y [5].

In the case of `COc1cc(C[C@H](C)[C@H](CO)Cc2ccc3c(c2)OCO3)ccc1O`, the outcome in the test on SH-SY5Y [6] was Active. In addition, the Activity is given as 75.8% in the test with SH-SY5Y [1], 88.2% with SH-SY5Y [3], >15% in the test with SH-SY5Y [4] and 82.4% in the test on SH-SY5Y [5].

As to `COc1ccc([C@H]2O[C@H](c3ccc(OC)c(OC)c3)[C@@H](C)[C@H]2C)cc1OC` [GANSCHISANDRINE], the Activity in the test on SH-SY5Y [1] is listed as 75.1%; in the test with SH-SY5Y [9], >15%; with SH-SY5Y [3], 85.3%; in the test on SH-SY5Y [4] it was >15%; in the test on SH-SY5Y [5], 79.8%.

Turning to `COc1ccc([C@@H]2O[C@@H](c3ccc(O)c(OC)c3)[C@@H](C)[C@H]2C)cc1O`, the Activity is given as 64.5% in the test with SH-SY5Y [1], 77.1% in the test with SH-SY5Y [3], >15% with SH-SY5Y [4] and 71% in the test on SH-SY5Y [5].

Consider `COc1cc(C[C@@H](C)[C@H](C)Cc2ccc(O)c(OC)c2)ccc1O` [(-)-DIHYDROGUAIARETICACID], for which the result in the test on SH-SY5Y [6] and with SH-SY5Y [8] was Active. Further, the Activity with SH-SY5Y [1] is 79.2%; in the test with SH-SY5Y [9] it was >15%; in the test on SH-SY5Y [3], 85.1%; with SH-SY5Y [5], 80.8%.

Turning to `COc1cc(C[C@@H](C)[C@H](C)[C@@H](O)c2ccc3c(c2)OCO3)ccc1O`, the result with SH-SY5Y [6] and in the test on SH-SY5Y [8] was Active. Further, the Activity in the test with SH-SY5Y [1] was 81.6%; with SH-SY5Y [2], >15%; with SH-SY5Y [9], >15%; in the test with SH-SY5Y [3], 83.3%; in the test with SH-SY5Y [4], >15%; with SH-SY5Y [5] it was 76.6%.

In the case of `COc1cc([C@H]2O[C@@H](c3ccc4c(c3)OCO4)[C@H](C)[C@H]2COC(C)=O)ccc1O`, the outcome in the test with SH-SY5Y [6] and in the test with SH-SY5Y [8] was Active. The Activity with SH-SY5Y [1] was 68.6%; in the test on SH-SY5Y [2], >15%; in the test on SH-SY5Y [3], 88.6%; in the test with SH-SY5Y [4] it was >15%; with SH-SY5Y [5], 79.3%.

For `COc1cc(C[C@@H](COC(C)=O)[C@@H](C)Cc2ccc3c(c2)OCO3)ccc1O`, the Activity stood at 68.3% in the test with SH-SY5Y [1], 80.8% in the test with SH-SY5Y [3] and 69% in the test with SH-SY5Y [5].

The values are drawn from ChEMBL document CHEMBL4177548, “Neuroprotective Lignans from the Fruits of Schisandra bicolor var. tuberculata” (2017).
